In ChEMBL document CHEMBL2380254, “Optimization of tocotrienols as antiproliferative and antimigratory leads” (Eur J Med Chem, 2013) one finds growth data, which are given here for seven compounds.

Structures are written as SMILES.

Holding throughout (assay type): functional
One assay relates to NCI-H522. Nature of the assay: Growth inhibition of human NCI-H522 cells assessed as cell growth at 10 uM after 48 hrs by sulforhodamine B assay. Particulars: NCI-H522, 48 h, read-out: Activity. In a few lines: (§1)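 Single-dose NCI-60 screen: adherent cells in RPMI 1640 with 5% FBS were exposed to 10 µM for 48 h at 37 °C after a 24 h preincubation. They were fixed in situ with cold TCA (10% final), stained with 0.4% SRB in 1% acetic acid, solubilized in 10 mM Tris base, and read at 515 nm. Percent growth was taken relative to time-zero and control plates.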

For a further assay, the system named is RPMI-8226. Description: Growth inhibition of human RPMI8226 cells assessed as cell growth at 10 uM after 48 hrs by sulforhodamine B assay. Particulars: RPMI-8226, 48 h, read-out: Activity. In a few lines:
(§2)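 Single 10 µM dose applied to suspension cells in RPMI 1640 with 5% FBS and 2 mM L-glutamine for 48 h at 37 °C. Settled cells were fixed with 80% TCA (16% final), stained with SRB, and read at 515 nm. Percent growth was calculated against time-zero and untreated control optical densities.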
On the technique in general: Sulforhodamine B stains cellular protein and so reports cell mass.

In a further assay the test system is BT-549. Description: Growth inhibition of human BT549 cells assessed as cell growth at 10 uM after 48 hrs by sulforhodamine B assay. Particulars: BT-549, 48 h, read-out: Activity. In a few lines: (§3)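 NCI-60 single-dose screen at 10 µM: cells in RPMI 1640 with 5% FBS, preincubated 24 h, then exposed 48 h at 37 °C. TCA fixation (16% final for suspension cells), SRB staining, absorbance 515 nm. Percent growth relative to time-zero and untreated control plates; negative values indicate cell kill.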

The test system of a further assay is LOX IMVI. Description: Growth inhibition of human LOXIMVI cells assessed as cell growth at 10 uM after 48 hrs by sulforhodamine B assay. The settings on record: read-out: Activity. The method, boiled down: as §3
For another assay, the system named is NCI-H322M. Nature of the assay: Growth inhibition of human NCI-H322M cells assessed as cell growth at 10 uM after 48 hrs by sulforhodamine B assay. Particulars: read-out: Activity. The method, boiled down:
as §1

A further assay deals with SK-MEL-2. Nature of the assay: Growth inhibition of human SK-MEL-2 cells assessed as cell growth at 10 uM after 48 hrs by sulforhodamine B assay. The settings on record: SK-MEL-2, 48 h, read-out: Activity. In a few lines:
as §1

Another assay concerns OVCAR-8. Nature of the assay: Growth inhibition of human OVCAR8 cells assessed as cell growth at 10 uM after 48 hrs by sulforhodamine B assay. Particulars: OVCAR-8, 48 h, read-out: Activity. The method, boiled down:
as §1

The subject of a further assay is HOP-62. Nature of the assay: Growth inhibition of human HOP62 cells assessed as cell growth at 10 uM after 48 hrs by sulforhodamine B assay. Particulars: HOP-62, 48 h, read-out: Activity. In a few lines:
as §3

For another assay, the system named is HCT-15. Nature of the assay: Growth inhibition of human HCT15 cells assessed as cell growth at 10 uM after 48 hrs by sulforhodamine B assay. Particulars: HCT-15, 48 h, read-out: Activity. The method, boiled down:
as §3

The subject of the next assay is MOLT-4. Nature of the assay: Growth inhibition of human MOLT4 cells assessed as cell growth at 10 uM after 48 hrs by sulforhodamine B assay. The settings on record: MOLT-4, 48 h, read-out: Activity. In a few lines:
as §2

For the compound `COc1ccc(CCN2COc3c(C)c(C)c4c(c3C2)CC[C@@](C)(CC/C=C(\C)CC/C=C(\C)CCC=C(C)C)O4)cc1OC`, the growth at 10 µM in the assay on NCI-H522 was found to be 98.6%; with RPMI-8226, 64.6%; in the assay with BT-549, 115%; in the assay on LOX IMVI, 98.6%; in the assay on NCI-H322M, 101%; with SK-MEL-2 it was 120%. The growth at 10 µM turned out to be 101% in the assay with OVCAR-8, 85.7% in the assay on HOP-62, 102% with HCT-15 and 76% in the assay with MOLT-4.
With `CC(C)=CCC/C(C)=C/CC/C(C)=C/CC[C@]1(C)CCc2c3c(c(C)c(C)c2O1)OCN(CCCCCCCCCCO)C3`, the growth at 10 µM stood at 78.8% in the assay on RPMI-8226; 108% with BT-549; 93.6% in the assay on LOX IMVI; 101% with NCI-H322M; 82.3% in the assay with SK-MEL-2; 89.7% in the assay on OVCAR-8. Moreover, the growth at 10 µM stood at 90% with HOP-62, 91.1% in the assay on HCT-15 and 79.5% in the assay on MOLT-4.
For the compound `CC(C)=CCC/C(C)=C/CC/C(C)=C/CC[C@]1(C)CCc2c3c(c(C)c(C)c2O1)OCN(CCc1ccc(O)cc1)C3`, the growth at 10 µM with NCI-H522 was 90%; in the assay on BT-549, 113%; in the assay on LOX IMVI, 30.3%; in the assay with NCI-H322M, 96%; with SK-MEL-2, 121%; in the assay on OVCAR-8, 42.1%. Also, the growth at 10 µM was found to be 112% in the assay with HOP-62, 102% in the assay with HCT-15 and 40.4% with MOLT-4.
Regarding `CC(C)=CCC/C(C)=C/CC/C(C)=C/CC[C@]1(C)CCc2cc(O)c(C)c(C)c2O1` [GAMMA-TOCOTRIENOL], the growth at 10 µM worked out at 68.8% with NCI-H522; 78% in the assay with RPMI-8226; 141% with BT-549; 90% in the assay on LOX IMVI; 95.2% in the assay on NCI-H322M; 91.3% with SK-MEL-2. For the same compound, the growth at 10 µM with OVCAR-8 is 112%; in the assay on HOP-62, 108%; in the assay with HCT-15 it was 102%; in the assay with MOLT-4, 84.3%.
As for `CC(C)=CCC/C(C)=C/CC/C(C)=C/CC[C@]1(C)CCc2c3c(cc(C)c2O1)OCN(CCCCCCCCCCCCO)C3`, the growth at 10 µM is 36.7% in the assay on NCI-H522; 15.8% in the assay with RPMI-8226; 114% in the assay on BT-549; 67.1% in the assay with LOX IMVI; 86% in the assay with NCI-H322M; 15.3% in the assay with SK-MEL-2. The growth at 10 µM in the assay with OVCAR-8 is 11.7%; in the assay with HOP-62 it was 86.9%; in the assay with HCT-15, 82.9%; in the assay with MOLT-4, 48.5%.
As for `COc1ccc(CCNCc2c(O)c(C)c(C)c3c2CC[C@@](C)(CC/C=C(\C)CC/C=C(\C)CCC=C(C)C)O3)cc1OC`, the growth at 10 µM is 96.2% in the assay on NCI-H522; 118% in the assay on BT-549; 52.9% in the assay with LOX IMVI; 95.6% with NCI-H322M; 113% in the assay with SK-MEL-2; 66.8% in the assay with OVCAR-8. For the same compound, the values for the growth at 10 µM in the assay on HOP-62, with HCT-15 and in the assay with MOLT-4 were 115%, 104% and 30.3%, respectively.
With `CC(C)=CCC/C(C)=C/CC/C(C)=C/CC[C@]1(C)CCc2c(CNCCc3ccc(O)cc3)c(O)c(C)c(C)c2O1`, the growth at 10 µM amounted to 105% with NCI-H522; 105% in the assay on BT-549; 63.9% in the assay on LOX IMVI; 100% with NCI-H322M; 117% with SK-MEL-2; 84.8% with OVCAR-8. Moreover, the growth at 10 µM in the assay on HOP-62 came to 105%; with HCT-15, 106%; with MOLT-4 it was 54.6%.
